pIC50: −log10 of the molar value. The source made the active and inactive calls. The rule behind the calls is not given here.
What follows are molecules tested on PC-12 (assay: Inhibition of amyloid beta peptide-induced redox disequilibrium assessed as increase in GSHPx activity in PC12 cells). Details: Rattus norvegicus.
Type: functional, cell-based

| Structure (SMILES) | Activity |
| --- | --- |
| CC1=C[C@H]2Cc3[nH]c(=O)ccc3[C@@]3(C1)[C@@H]2CCCN3C(=O)CCN(C)CCCCCCCCCCN(C)CCC(=O)N1CCC[C@@H]2[C@H]3C=C(C)C[C@]21c1ccc(=O)[nH]c1C3 | Active |

What follows are molecules tested on PC-12 (assay: Inhibition of staurosporine-induced apoptosis in PC12 cells). Details: Rattus norvegicus.
Type: functional, cell-based

| Structure (SMILES) | Activity |
| --- | --- |
| CC1=C[C@H]2Cc3[nH]c(=O)ccc3[C@@]3(C1)[C@@H]2CCCN3C(=O)CCN(C)CCCCCCCCCCN(C)CCC(=O)N1CCC[C@@H]2[C@H]3C=C(C)C[C@]21c1ccc(=O)[nH]c1C3 | Active |

What follows are molecules tested on PC-12 (assay: Reduction of amyloid beta peptide-induced cytotoxicity in PC12 cells). Details: Rattus norvegicus.
Type: functional, cell-based

| Structure (SMILES) | Activity |
| --- | --- |
| CC1=C[C@H]2Cc3[nH]c(=O)ccc3[C@@]3(C1)[C@@H]2CCCN3C(=O)CCN(C)CCCCCCCCCCN(C)CCC(=O)N1CCC[C@@H]2[C@H]3C=C(C)C[C@]21c1ccc(=O)[nH]c1C3 | Active |

Each molecule was assayed against T1, Acetylcholinesterase (Rattus norvegicus, UniProt P37136) (assay: Inhibition of AChE in rat cortex […]). Details: not given.
T1 sequence (P37136 whole entry): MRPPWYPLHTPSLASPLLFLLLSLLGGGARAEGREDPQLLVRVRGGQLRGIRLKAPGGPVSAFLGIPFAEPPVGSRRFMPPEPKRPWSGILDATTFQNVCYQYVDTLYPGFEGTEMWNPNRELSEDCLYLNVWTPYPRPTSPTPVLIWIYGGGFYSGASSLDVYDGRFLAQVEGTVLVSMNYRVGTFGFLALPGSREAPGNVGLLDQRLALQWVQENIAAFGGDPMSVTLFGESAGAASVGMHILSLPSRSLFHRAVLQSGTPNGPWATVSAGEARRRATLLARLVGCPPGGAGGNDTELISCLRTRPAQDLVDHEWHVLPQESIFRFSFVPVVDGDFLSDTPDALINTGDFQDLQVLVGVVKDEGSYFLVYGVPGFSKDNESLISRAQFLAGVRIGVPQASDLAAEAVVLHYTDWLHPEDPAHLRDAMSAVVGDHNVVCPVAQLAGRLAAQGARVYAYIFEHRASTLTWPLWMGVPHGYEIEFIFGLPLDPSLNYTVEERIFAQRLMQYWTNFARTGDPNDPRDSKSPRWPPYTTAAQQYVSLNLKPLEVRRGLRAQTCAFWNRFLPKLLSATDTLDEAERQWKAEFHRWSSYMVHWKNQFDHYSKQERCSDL

| Structure (SMILES) | pIC50 |
| --- | --- |
| CC1=C[C@H]2Cc3[nH]c(=O)ccc3[C@@]3(C1)[C@@H]2CCCN3C(=O)CN(CC(=O)N1CCC[C@@H]2[C@H]3C=C(C)C[C@]21c1ccc(=O)[nH]c1C3)C1CC1 | 6.00 |
| CC1=C[C@H]2Cc3[nH]c(=O)ccc3[C@@]3(C1)[C@@H]2CCCN3C(=O)CN(C)CCCCCCCCCCN(C)Cc1ccc(F)cc1 | 7.28 |
| CC1=C[C@H]2Cc3[nH]c(=O)ccc3[C@@]3(C1)[C@@H]2CCCN3CCCN1CCCN(CCCN2CCC[C@@H]3[C@H]4C=C(C)C[C@]32c2ccc(=O)[nH]c2C4)CC1 | 6.48 |
| CC1=C[C@H]2Cc3[nH]c(=O)ccc3[C@@]3(C1)[C@@H]2CCCN3C(=O)CCN(C)CCCCCCN(C)CCC(=O)N1CCC[C@@H]2[C@H]3C=C(C)C[C@]21c1ccc(=O)[nH]c1C3 | 7.44 |
| CC1=C[C@H]2Cc3[nH]c(=O)ccc3[C@@]3(C1)[C@@H]2CCCN3C(=O)CN(C)CCCN(C)CC(=O)N1CCC[C@@H]2[C@H]3C=C(C)C[C@]21c1ccc(=O)[nH]c1C3 | 6.33 |
| CC1=C[C@H]2Cc3[nH]c(=O)ccc3[C@@]3(C1)[C@@H]2CCCN3C(=O)CN(C)CCCCCCCCCCCCN(C)Cc1ccccn1 | 7.18 |
| CC1=C[C@H]2Cc3[nH]c(=O)ccc3[C@@]3(C1)[C@@H]2CCCN3C(=O)CCN1CCN(CCC(=O)N2CCC[C@@H]3[C@H]4C=C(C)C[C@]32c2ccc(=O)[nH]c2C4)CC1 | 6.77 |
| CC1=C[C@H]2Cc3[nH]c(=O)ccc3[C@@]3(C1)[C@@H]2CCCN3C(=O)CN(C)CCCCCCN(C)Cc1cccc2ccccc12 | 6.91 |
| CC1=C[C@H]2Cc3[nH]c(=O)ccc3[C@@]3(C1)[C@@H]2CCCN3C(=O)CN(C)CCCCCCCCCCN(C)Cc1ccncc1 | 7.30 |
| CC1=C[C@H]2Cc3[nH]c(=O)ccc3[C@@]3(C1)[C@@H]2CCCN3CCCN(C)CCCCCCCCCCN(C)CCCN1CCC[C@@H]2[C@H]3C=C(C)C[C@]21c1ccc(=O)[nH]c1C3 | 7.58 |
| CC1=C[C@H]2Cc3[nH]c(=O)ccc3[C@@]3(C1)[C@@H]2CCCN3CCCN1CCN(CCCN2CCC[C@@H]3[C@H]4C=C(C)C[C@]32c2ccc(=O)[nH]c2C4)CC1 | 6.69 |
| CC1=C[C@H]2Cc3[nH]c(=O)ccc3[C@@]3(C1)[C@@H]2CCCN3C(=O)CN(C)CCCCCCCCN(C)Cc1ccccn1 | 7.39 |
| CC1=C[C@H]2Cc3[nH]c(=O)ccc3[C@@]3(C1)[C@@H]2CCCN3C(=O)CN(C)CCCCCCCCCCCCN(C)CC(=O)N1CCC[C@@H]2[C@H]3C=C(C)C[C@]21c1ccc(=O)[nH]c1C3 | 7.27 |
| CC1=C[C@H]2Cc3[nH]c(=O)ccc3[C@@]3(C1)[C@@H]2CCCN3CCN(C)CCCN(C)CCN1CCC[C@@H]2[C@H]3C=C(C)C[C@]21c1ccc(=O)[nH]c1C3 | 6.38 |
| CC1=C[C@H]2Cc3[nH]c(=O)ccc3[C@@]3(C1)[C@@H]2CCCN3C(=O)CN(C)CCCCCCCCCCN(C)Cc1cccc2ccccc12 | 6.92 |
| CC1=C[C@H]2Cc3[nH]c(=O)ccc3[C@@]3(C1)[C@@H]2CCCN3C(=O)CN(C)CCCCCCN(C)CC(=O)N1CCC[C@@H]2[C@H]3C=C(C)C[C@]21c1ccc(=O)[nH]c1C3 | 7.12 |
| CC1=C[C@H]2Cc3[nH]c(=O)ccc3[C@@]3(C1)[C@@H]2CCCN3C(=O)CN(C)CCCCCCCCCCN(C)Cc1ccccn1 | 7.38 |
| CCCN(CCN1CCC[C@@H]2[C@H]3C=C(C)C[C@]21c1ccc(=O)[nH]c1C3)CCN1CCC[C@@H]2[C@H]3C=C(C)C[C@]21c1ccc(=O)[nH]c1C3 | 6.00 |
| COc1ccccc1CN(C)CCCCCCCCCCN(C)CC(=O)N1CCC[C@@H]2[C@H]3C=C(C)C[C@]21c1ccc(=O)[nH]c1C3 | 7.68 |
| CC1=C[C@H]2Cc3[nH]c(=O)ccc3[C@@]3(C1)[C@@H]2CCCN3C(=O)CCN(C)CCCCCCCCCCN(C)CCC(=O)N1CCC[C@@H]2[C@H]3C=C(C)C[C@]21c1ccc(=O)[nH]c1C3 | 7.93 |

The molecules below were run against Butyrylcholinesterase (Rattus norvegicus, UniProt Q9JKC1) (assay: Inhibition of BuChE in rat serum). Details: not given.
Type: cell-free
Procedure, shortened: (§1)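 Modified Ellman colorimetric cholinesterase assay. The AChE source was rat cortex homogenate and the BuChE source was rat serum. Inhibition was measured against each enzyme, and selectivity was taken as the BuChE IC50 over the AChE IC50.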

Sequence of Butyrylcholinesterase (Q9JKC1 whole entry): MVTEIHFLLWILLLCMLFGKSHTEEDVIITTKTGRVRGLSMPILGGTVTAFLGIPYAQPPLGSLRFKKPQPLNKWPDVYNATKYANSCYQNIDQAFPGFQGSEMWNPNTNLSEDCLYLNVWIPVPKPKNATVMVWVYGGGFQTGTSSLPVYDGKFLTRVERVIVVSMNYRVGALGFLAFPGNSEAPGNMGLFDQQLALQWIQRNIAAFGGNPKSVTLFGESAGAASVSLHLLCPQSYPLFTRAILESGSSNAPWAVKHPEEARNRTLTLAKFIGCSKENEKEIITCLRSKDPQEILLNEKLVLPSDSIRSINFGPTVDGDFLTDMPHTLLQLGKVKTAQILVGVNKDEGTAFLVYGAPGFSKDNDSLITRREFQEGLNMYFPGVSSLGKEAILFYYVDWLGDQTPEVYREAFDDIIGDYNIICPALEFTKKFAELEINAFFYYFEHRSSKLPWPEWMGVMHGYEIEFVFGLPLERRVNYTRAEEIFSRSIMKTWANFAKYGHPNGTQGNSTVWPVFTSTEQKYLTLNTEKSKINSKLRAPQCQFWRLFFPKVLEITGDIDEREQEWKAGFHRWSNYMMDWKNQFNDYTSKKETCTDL

| Structure (SMILES) | pIC50 |
| --- | --- |
| CC1=C[C@H]2Cc3[nH]c(=O)ccc3[C@@]3(C1)[C@@H]2CCCN3C(=O)CN(C)CCCCCCCCCCN(C)Cc1ccc(F)cc1 | 5.46 |
| CC1=C[C@H]2Cc3[nH]c(=O)ccc3[C@@]3(C1)[C@@H]2CCCN3C(=O)CCN(C)CCCCCCN(C)CCC(=O)N1CCC[C@@H]2[C@H]3C=C(C)C[C@]21c1ccc(=O)[nH]c1C3 | 4.17 |
| CC1=C[C@H]2Cc3[nH]c(=O)ccc3[C@@]3(C1)[C@@H]2CCCN3C(=O)CN(C)CCCN(C)CC(=O)N1CCC[C@@H]2[C@H]3C=C(C)C[C@]21c1ccc(=O)[nH]c1C3 | 4.22 |
| CC1=C[C@H]2Cc3[nH]c(=O)ccc3[C@@]3(C1)[C@@H]2CCCN3C(=O)CN(C)CCCCCCN(C)CC(=O)N1CCC[C@@H]2[C@H]3C=C(C)C[C@]21c1ccc(=O)[nH]c1C3 | 4.19 |
| COc1ccccc1CN(C)CCCCCCCCCCN(C)CC(=O)N1CCC[C@@H]2[C@H]3C=C(C)C[C@]21c1ccc(=O)[nH]c1C3 | 5.06 |
| CC1=C[C@H]2Cc3[nH]c(=O)ccc3[C@@]3(C1)[C@@H]2CCCN3C(=O)CCN(C)CCCCCCCCCCN(C)CCC(=O)N1CCC[C@@H]2[C@H]3C=C(C)C[C@]21c1ccc(=O)[nH]c1C3 | 4.19 |

Species on record: Rattus norvegicus
Test: Selectivity ratio of IC50 for rat BuChE to rat IC50 for AchE
Details: not given
Procedure, shortened: as §1

| Structure (SMILES) | Ratio IC50 |
| --- | --- |
| CC1=C[C@H]2Cc3[nH]c(=O)ccc3[C@@]3(C1)[C@@H]2CCCN3C(=O)CN(C)CCCCCCCCCCN(C)Cc1ccc(F)cc1 | 67 |
| CC1=C[C@H]2Cc3[nH]c(=O)ccc3[C@@]3(C1)[C@@H]2CCCN3C(=O)CCN(C)CCCCCCN(C)CCC(=O)N1CCC[C@@H]2[C@H]3C=C(C)C[C@]21c1ccc(=O)[nH]c1C3 | 1890 |
| CC1=C[C@H]2Cc3[nH]c(=O)ccc3[C@@]3(C1)[C@@H]2CCCN3C(=O)CN(C)CCCN(C)CC(=O)N1CCC[C@@H]2[C@H]3C=C(C)C[C@]21c1ccc(=O)[nH]c1C3 | 127 |
| CC1=C[C@H]2Cc3[nH]c(=O)ccc3[C@@]3(C1)[C@@H]2CCCN3C(=O)CN(C)CCCCCCN(C)CC(=O)N1CCC[C@@H]2[C@H]3C=C(C)C[C@]21c1ccc(=O)[nH]c1C3 | 846 |
| COc1ccccc1CN(C)CCCCCCCCCCN(C)CC(=O)N1CCC[C@@H]2[C@H]3C=C(C)C[C@]21c1ccc(=O)[nH]c1C3 | 410 |
| CC1=C[C@H]2Cc3[nH]c(=O)ccc3[C@@]3(C1)[C@@H]2CCCN3C(=O)CCN(C)CCCCCCCCCCN(C)CCC(=O)N1CCC[C@@H]2[C@H]3C=C(C)C[C@]21c1ccc(=O)[nH]c1C3 | 5510 |

What follows are molecules tested on PC-12 (assay: Inhibition of amyloid beta peptide-induced redox disequilibrium assessed as decrease in SOD activity in PC12 cells). Details: Rattus norvegicus.
Type: functional, cell-based

| Structure (SMILES) | Activity |
| --- | --- |
| CC1=C[C@H]2Cc3[nH]c(=O)ccc3[C@@]3(C1)[C@@H]2CCCN3C(=O)CCN(C)CCCCCCCCCCN(C)CCC(=O)N1CCC[C@@H]2[C@H]3C=C(C)C[C@]21c1ccc(=O)[nH]c1C3 | Active |

Species on record: Mus musculus
Test: Neuroprotection against scopolamine-induced spartial performance deficits in mouse by water maze test
Type: functional, organism-based
Details: not given

| Structure (SMILES) | Activity |
| --- | --- |
| CC1=C[C@H]2Cc3[nH]c(=O)ccc3[C@@]3(C1)[C@@H]2CCCN3C(=O)CCN(C)CCCCCCCCCCN(C)CCC(=O)N1CCC[C@@H]2[C@H]3C=C(C)C[C@]21c1ccc(=O)[nH]c1C3 | Active |

The molecules below were run on PC-12 (assay: Inhibition of amyloid beta peptide-induced redox disequilibrium assessed as decrease in MDA level in PC12 cells). Details: Rattus norvegicus.
Type: functional, cell-based

| Structure (SMILES) | Activity |
| --- | --- |
| CC1=C[C@H]2Cc3[nH]c(=O)ccc3[C@@]3(C1)[C@@H]2CCCN3C(=O)CCN(C)CCCCCCCCCCN(C)CCC(=O)N1CCC[C@@H]2[C@H]3C=C(C)C[C@]21c1ccc(=O)[nH]c1C3 | Active |

Reference: ChEMBL document CHEMBL1146308 (Bioorg Med Chem, 2007)
